Laboratory results: paper PMC10622895 (Proceedings of the National Academy of Sciences of the …, 2023)

Key:
[1] = ref [1]; cited from earlier work
BCM2665 PDX = assay: IHC of cleaved PARP1 in PDX tumors; format: in vivo, mouse
How it was run: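 Tumors were taken the day after the last dose for cleaved PARP1 IHC. Percent positive cells was scored on twelve 10× images from three xenografts per group.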

BCM3107 TNBC PDX = assay: Patient-derived xenograft in NSG mice; format: in vivo, mouse; details: 5D4 40 mg/kg i.p. twice weekly; talazoparib 0.5 mg/kg daily × 5 per week
[2] = tested on: mouse intestinal epithelium; assay: IHC of cleaved PARP1 and Ki67 in mouse intestine; format: in vivo; details: mice of the BCM2665 experiment
How it was run: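 NSG mice carried BCM2665 breast cancer PDX. Mice were euthanized the day after the last dose. Intestine was IHC-stained for cleaved PARP1 (10× objective), with percent positive cells determined by image analysis. Ki67 IHC was done on intestinal epithelium (20× objective).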

## O=C(O)CN(CC(=O)O)Cc1cc2c(cc1O)Oc1cc(O)c(CN(CC(=O)O)CC(=O)O)cc1C21OC(=O)c2ccccc21 [calcein]
[1]
  membrane permeability: lacks membrane permeability

## CNCc1ccc(-c2[nH]c3cc(F)cc4c3c2CCNC4=O)cc1 [rucaparib]
AML12 mouse hepatocytes
  viability of nontransformed hepatocytes: did not elicit any effect

## Cn1ncnc1[C@H]1c2n[nH]c(=O)c3cc(F)cc(c23)N[C@@H]1c1ccc(F)cc1 [talazoparib]
BCM2665 PDX
  apoptosis in PDX (PARP-1 cleavage, IHC): only had mild proapoptotic effect
BCM3107 TNBC PDX
  tumor response, single agent: resistant
[2]
  apoptosis and Ki67 staining in mouse intestinal epithelium: neither induced apoptosis nor affected Ki67 staining
